Compound activity: PubChem, The Scripps Research Institute Molecular Screening Center
GPR7 antag – antagonists of human GPR7 (neuropeptides B/W receptor 1); inhibition, % at 4.4 µM; P48145; GPR7-expressing cells, fluorescence antagonist assay; actives 1.1% (n = 290,000); in the data active = inhibition above about 16%, passing the limit was not always enough;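 note: cells stimulated with the agonist NPW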
Target sequence (P48145 whole entry, looked up): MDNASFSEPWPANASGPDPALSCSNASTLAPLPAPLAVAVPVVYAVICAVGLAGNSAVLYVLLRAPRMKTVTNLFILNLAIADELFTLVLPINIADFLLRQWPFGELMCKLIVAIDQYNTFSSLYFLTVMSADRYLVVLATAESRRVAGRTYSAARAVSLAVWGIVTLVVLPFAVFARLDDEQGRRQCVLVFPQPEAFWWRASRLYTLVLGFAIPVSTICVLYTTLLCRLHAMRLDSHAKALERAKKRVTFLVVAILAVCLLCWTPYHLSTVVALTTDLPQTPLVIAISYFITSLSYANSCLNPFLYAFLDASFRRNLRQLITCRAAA
OX1R antag-1 – OX1R (human) antagonism | O43613 | OX1R-expressing cells, FRET antagonist read-out | inhibition, % at 6.6 µM | actives 1.8% (n = 330,000); in the data active = inhibition mostly above about 38%, no sharp cut-off; inactive = mostly below about 40%
Target sequence (O43613 whole entry, looked up): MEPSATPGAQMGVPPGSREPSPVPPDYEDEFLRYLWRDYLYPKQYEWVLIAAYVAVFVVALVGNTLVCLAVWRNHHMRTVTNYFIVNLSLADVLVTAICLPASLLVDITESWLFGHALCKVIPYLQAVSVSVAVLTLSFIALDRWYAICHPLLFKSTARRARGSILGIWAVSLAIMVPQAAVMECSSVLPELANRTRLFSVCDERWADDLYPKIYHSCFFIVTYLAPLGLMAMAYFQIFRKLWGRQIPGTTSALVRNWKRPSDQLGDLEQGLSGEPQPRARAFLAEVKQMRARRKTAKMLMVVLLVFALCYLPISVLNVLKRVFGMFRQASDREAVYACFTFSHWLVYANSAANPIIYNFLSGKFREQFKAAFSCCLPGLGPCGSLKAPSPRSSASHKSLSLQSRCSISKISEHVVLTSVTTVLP
CHO parental Ca – signal in parental CHO cells, OX1R antagonist counter-screen | actives 0.63% (n = 330,000) | AID 463079 | inhibition, % at 5.6 µM | parental CHO-K1, ATP-induced calcium, Fluo-8 fluorescence;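 active = inhibition above that plate's mean sample inhibition plus 3 SD, cut at about 26% in these data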
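Assay system – parental CHO cells · Reagent – ATP stimulus · Detection – intracellular calcium via Fluo-8 no-wash fluorescent dye · Evaluation – percent inhibition of ATP-evoked calcium rise, normalized to controls · Controls – ATP wells versus no-ATP DMSO wells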
TAAR1 antag – human TAAR1 antagonism; AID 624466; actives 1.5% (n = 360,000); inhibition, % at 3 µM; CHO RD-HGA16 TAAR1, Fluo-8 calcium fluorescence, antagonist;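 active = inhibition above a per-plate cutoff, the mean inhibition of test compounds on that plate plus 3 SD, cut at about 49% in these data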
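System: CHO RD-HGA16 cells bearing hTAAR1. Reagent: EC80 β-phenethylamine stimulus. Schedule: seeding 17-24 h prior, 75-min 37 °C, 30-min RT dye loading. Signal: Fluo-8 intracellular calcium dye fluorescence, real-time kinetic reads. Read-out: % inhibition from peak post-agonist over basal fluorescence ratio. Benchmarks: vehicle wells and EC80 agonist wells. Replicates: n of 1.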
TAAR1 ag – agonists of human TAAR1; Q96RJ0; actives 0.99% (n = 360,000); CHO RD-HGA16 TAAR1, Fluo-8 calcium fluorescence; vehicle wells 0%, saturating PEA agonist 100%; activation, % at 3 µM;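 active = activation above the mean activation of all test compounds in the run plus 3 SD, cut at about 38% in these data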
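Assay system: CHO-derived RD-HGA16 cells with stable Gα16 and human TAAR1; timing: 17-24 h seeding, 75 min 37 °C dye, 30 min RT; read-out: % activation from peak over basal fluorescence ratio, DMSO-to-PEA scaled; measured by: kinetic Fluo-8 calcium fluorescence; benchmarks: low control DMSO, high control PEA (EC100); doses: 3 µM single concentration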
OX1R antag-2 – human HCRTR1 antagonism | inhibition, % at 5 µM | actives 0.43% (n = 330,000) | AID 434989 | CHO/OX1R cells, Fluo-8 calcium fluorescence, orexin A | O43613;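 active = inhibition above its plate's threshold, mean inhibition of all tested compounds on the plate plus 3 SD, cut at about 37% in these data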
GPR7 antag cf – confirmation of human GPR7 antagonists. GPR7-expressing cells, calcium fluorescence antagonist mode. inhibition, % at 4.4 µM. shares compounds with GPR7 antag. actives 52% (n = 2,400); in the data active = inhibition above about 24%;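 note: stimulated with the GPR7 agonist NPW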
MCHR1 antagonist – antagonizes human MCHR1, a GPR7 antagonist counter-screen. MCHR1-expressing cells, fluorescence antagonist assay. actives 62% (n = 2,400). shares compounds with GPR7 antag. AID 2148. inhibition, % at 4.4 µM; in the data active = inhibition above about 22%
OX1R Fluo8 conf – OX1R (human) antagonism, confirmed. inhibition, % at 5 µM. actives 38% (n = 1,100). CHO/OX1R cells, orexin A calcium Fluo-8 fluorescence. shares compounds with OX1R antag-2; in the data active = inhibition above about 29%
CHO Ca triplic – signal in parental CHO cells, OX1R antagonist counter-screen | shares compounds with OX1R antag-2 | parental CHO-K1, ATP-induced calcium, Fluo-8 fluorescence | inhibition, % at 5.6 µM | actives 9.3% (n = 1,100);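 active = inhibition above a per-plate limit, the mean inhibition of that plate's test compounds plus 3 SD, cut at about 25% in these data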
OX1R HTRF conf – confirmation of human orexin 1 receptor antagonists, HTRF format; shares compounds with OX1R antag-1; OX1R-expressing cells, HTRF antagonist assay; inhibition, % at 6.6 µM; actives 49% (n = 1,800); in the data active = inhibition above about 55%;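 note: CHO cells expressing OX1R stimulated with orexin A at about EC80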
CHO-K1 HTRF – counter-screen: parental CHO-K1 HTRF response. parental CHO-K1 cells, HTRF counterscreen. actives 48% (n = 1,800). inhibition, % at 6.6 µM. shares compounds with OX1R antag-1; in the data active = inhibition above about 17%
TAAR1 ag confirm – human TAAR1 agonism, confirmed | shares compounds with TAAR1 ag | CHO RD-HGA16 TAAR1, Fluo-8 calcium fluorescence; scaled: DMSO 0%, maximal phenethylamine 100% | activation, % at 3 µM | actives 82% (n = 2,400);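 active = activation above a cutoff set at the run's mean compound activation plus 3 SD, cut at about 39% in these data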
Ga16 nonsel ag – counter-screen for TAAR1 agonists: nonselective agonists in parental cells; shares compounds with TAAR1 ag; CHO-Ga16 parental, Fluo-8 calcium fluorescence; normalized to maximal ATP response, DMSO zero; activation, % at 3 µM; actives 50% (n = 2,400); AID 651787;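 active = activation above the run cutoff, the mean activation over all tested wells plus 3 SD, cut at about 12% in these data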
TAAR1 desens – counter-screen for human TAAR1 agonists: agonists that desensitize TAAR1 | shares compounds with TAAR1 ag | inhibition, % at 3 µM | AID 651951 | actives 46% (n = 2,400) | CHO RD-HGA16 hTAAR1, Fluo-8 calcium, beta-PEA response inhibition;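 active = inhibition above the run cutoff, the mean inhibition of all test compounds plus 3 SD, cut at about 49% in these data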;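 note: beta-PEA stimulus applied at its EC80; loss of beta-PEA calcium signal after compound pretreatment read as receptor desensitization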
Ga16 antag count – counter-screen for TAAR1 agonists: nonselective Ga16 antagonists. AID 651952. inhibition, % at 3 µM. actives 39% (n = 2,400). CHO-Ga16 ATP-induced calcium, Fluo-8 fluorescence. shares compounds with TAAR1 ag;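 active = inhibition above the plate's mean compound inhibition plus 3 SD, computed per plate, cut at about 22% in these data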
A number is an active result; . = inactive; / = no result shown. Hits are enriched below; roughly 4.5% of the tested compounds scored in any of these assays.

SMILES	GPR7 antag	OX1R antag-1	CHO parental Ca	TAAR1 antag	TAAR1 ag	OX1R antag-2	OX1R Fluo8 conf	CHO Ca triplic	OX1R HTRF conf	CHO-K1 HTRF	others
CSCCC(c1nnnn1C1CCCCC1)N1CCC2(CC1)C(=O)NCN2c1ccccc1 (configuration not stated)	/	/	/	.	.	/	/	/	/	/
COc1ccc(OC)c(NP(=O)(Oc2ccccc2)Oc2ccccc2)c1	.	/	/	.	.	/	/	/	/	/
COC(=O)C1=C(c2cccc(OCc3ccccc3)c2)C[C@@H]2CC[C@H]1N2C(=O)NCc1ccccc1OC	/	.	.	.	.	52	.	.	/	/
CC(=O)Nc1ccccc1C(=O)OCC(=O)c1ccc2ccccc2c1	.	.	.	.	.	44	32	.	/	/
CN1CCN(c2cccc3c2C(=O)c2ccccc2C3=O)CC1	.	/	/	.	.	/	/	/	/	/
COC(=O)C1=C(c2ccc(F)cc2OCc2ccccc2)C[C@@H]2CC[C@H]1N2C(=O)NCc1ccc(C)cc1	/	.	.	60	.	56	.	.	/	/
O=C1NC(=O)N(c2ccc3c(c2)OCO3)C(=O)/C1=C/c1ccc(N2CCCC2)o1	.	92	.	.	.	.	/	/	.	75
COc1cccc(NC2=NCCS2)c1	/	/	/	.	.	/	/	/	/	/
CC(=O)C1=C(C)OC2=C(C(=O)CCC2)[C@@]12C(=O)N(C)c1ccccc12	/	/	/	.	.	/	/	/	/	/
N#CC(C#N)=NNc1ccc(S(N)(=O)=O)cc1	.	84	.	.	.	.	/	/	.	.
CC(C)(C)C(=O)N1Cc2cc(N3CCCCC3)ccc2-n2nncc2C1	/	/	/	.	.	/	/	/	/	/
Cn1c(=O)c2nncnc2n(C)c1=O	.	125	.	.	.	.	/	/	.	75
COC(=O)C1=C(c2ccccc2OCc2ccccc2)C[C@@H]2CC[C@H]1N2C(=O)NCCOc1ccccc1Cl	/	53	.	.	.	62	33	.	70	.
Oc1ccc(C2NCc3ccccc3-n3cccc32)cc1Cl (configuration not stated)	.	.	.	.	.	.	.	.	/	/
COc1ccc(OCC(=O)N2CCN(Cc3nc4cc([N+](=O)[O-])ccc4n3C)CC2)cc1	.	.	.	.	.	.	/	/	/	/
O=C(O)C(Cc1cnc[nH]1)NS(=O)(=O)c1ccc(Cl)cc1 (configuration not stated)	.	.	.	.	.	.	.	.	/	/
CCCCCCn1c(=O)c(C(=O)Nc2ncccc2C)c(O)c2ccccc21	.	.	.	74	106	.	.	.	/	/	TAAR1 ag confirm=55;Ga16 nonsel ag=30;TAAR1 desens=.;Ga16 antag count=35
Cn1cc(/C=C2\C(=O)NC(=O)N(c3ccccc3)C2=O)c2ccccc21	.	.	.	.	.	54	.	.	/	/
CNc1ccc2nc3ccccc3[n+](C)c2c1	.	94	.	.	.	.	/	/	66	145
CC(C)S(=O)(=O)N1Cc2ccc(Br)cc2-n2nncc2C1	/	/	/	.	.	/	/	/	/	/
CCCCCCCCn1sccc1=O	/	.	.	.	.	37	36	.	/	/
CN1CCN(c2ccc([N+](=O)[O-])c3no[n+]([O-])c23)CC1	.	77	.	.	.	.	/	/	74	107
CC(=O)OC1CCC2(C)C(CC(=O)C3C2CCC2(C)C(OC(C)=O)CCC32)C1 (configuration not stated)	/	/	/	.	.	/	/	/	/	/
O=C1C(=O)c2ccccc2-c2ccccc21	.	106	.	.	.	.	/	/	61	29
CS(=O)(=O)c1ccc(C2=C(CNC(=O)c3cccnc3)[C@H]3CC[C@@H](C2)N3Cc2ccccc2)cc1	/	/	/	.	.	/	/	/	/	/
SMILES	GPR7 antag	OX1R antag-1	CHO parental Ca	TAAR1 antag	TAAR1 ag	OX1R antag-2	OX1R Fluo8 conf	CHO Ca triplic	OX1R HTRF conf	CHO-K1 HTRF	others
CCC1(CCC(C)C)C(=O)NC(=S)NC1=O	/	/	/	.	.	/	/	/	/	/
CS(=O)(=O)c1ccc(C2=C(CNC(=O)c3nccs3)[C@H]3CC[C@@H](C2)N3Cc2ccccc2)cc1	/	/	/	.	.	/	/	/	/	/
O=c1[nH]c2ccccc2n1C1CCN(C(c2nnnn2C2CCCC2)C2CC2)CC1 (configuration not stated)	/	/	/	.	.	/	/	/	/	/
CC1(C)CSC(=NCc2ccccc2)N1	87	.	.	88	132	.	63	35	/	/	GPR7 antag cf=96;MCHR1 antagonist=102;TAAR1 ag confirm=111;Ga16 nonsel ag=81;TAAR1 desens=95;Ga16 antag count=68
NC(=O)c1ccc(N=Nc2c(O)[nH]c(=O)[nH]c2=O)cc1	.	.	.	/	/	.	/	/	/	/
C[C@]12CCC3C(CC[C@H]4C[C@@H](O)CC[C@]34C)C1C[C@@H](Br)[C@H]2O (some centres not stated)	/	.	.	.	.	.	/	/	/	/
OCCNc1c2c(nc3ccccc13)CCCC2	.	.	.	.	.	.	/	/	/	/
O=C1C(=O)c2cccc3cccc1c23	.	101	.	.	.	.	/	/	.	42
COc1cccc(OP(=O)(Nc2ccccc2)Oc2cccc(OC)c2)c1	.	60	.	/	/	45	29	.	.	.
CC(O)C1C=CC=CC(=O)OC2CC3OC4C5OC5(C)C(O)CC4(COC(=O)C(O)C(C)CCO1)C2(C)C31CO1 (configuration not stated)	/	/	/	.	.	/	/	/	/	/
Cc1cc(N2CCNC[C@H]2C)ccc1N1CC[C@H](O)C1	/	/	/	.	.	/	/	/	/	/
